Data as given in ChEMBL document CHEMBL1137350, “Discovery of a new class of macrocyclic antagonists to the human motilin receptor” (J Med Chem, 2006).

Tests used:
Motilin receptor [1] = biological target: T1, Motilin receptor (Homo sapiens, UniProt O43193); test: Displacement of [125I]motilin from human MOTR
In short: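 Competition binding on isolated membranes expressing human motilin receptor, with radioiodinated porcine motilin ([125I]-motilin) as tracer. 11-point concentration curves gave Ki, with a top test concentration of 10 µM. Compounds came from 10 mM DMSO stocks stored at -60 °C.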

Motilin receptor [2] = biological target: T1, Motilin receptor; test: Activity at human MOTR expressed in CHO cells assessed as inhibition of motilin-induced calcium release; assay type: functional, cell-based
In short: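 Whole CHO cells expressing cloned human motilin receptor; intracellular Ca2+ release evoked by motilin read out by aequorin luminescence. Compounds were tested in antagonist mode and also checked for agonist activity at concentrations up to 10 µM. Compound stocks were 10 mM in DMSO, stored at -60 °C.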

Motilin receptor [3] = biological target: T1, Motilin receptor; test: Activity at human MOTR expressed in CHO cells assessed as inhibition of motilin-induced calcium release upto 10 uM; assay type: functional, cell-based; conditions: filed as antagonist
In short: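 Aequorin luminescence assay on whole CHO cells expressing cloned human motilin receptor, measuring inhibition of motilin-induced Ca2+ release. Agonist activity was also checked at concentrations up to 10 µM. Compounds were TFA salts held as 10 mM DMSO stocks at -60 °C.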

Oryctolagus cuniculus = organism: Oryctolagus cuniculus; test: Antagonist activity against rabbit duodenum; conditions: read-out: pA2 (converted)

T1 sequence (O43193 whole entry): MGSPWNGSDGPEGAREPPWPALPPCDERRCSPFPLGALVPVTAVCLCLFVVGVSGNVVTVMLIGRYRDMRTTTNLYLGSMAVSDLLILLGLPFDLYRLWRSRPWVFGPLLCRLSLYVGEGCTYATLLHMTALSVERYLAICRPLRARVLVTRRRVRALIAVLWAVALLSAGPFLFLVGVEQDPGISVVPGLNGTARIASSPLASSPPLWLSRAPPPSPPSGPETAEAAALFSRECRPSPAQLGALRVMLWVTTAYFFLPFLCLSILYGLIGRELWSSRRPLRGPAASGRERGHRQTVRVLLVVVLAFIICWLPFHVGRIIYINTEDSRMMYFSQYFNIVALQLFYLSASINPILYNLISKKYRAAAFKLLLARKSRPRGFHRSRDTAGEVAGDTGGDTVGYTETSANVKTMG

With `CCC[C@@H]1NC(=O)[C@@H](C(C)C)NC(=O)[C@@H](Cc2ccc(OC)cc2)NCCOc2ccccc2CCCNC1=O` the Ki (Motilin receptor [1]) was 8 nM, the IC50 (Motilin receptor [2]) was 23 nM and the Activity (Motilin receptor [3]) was “Antagonist”. It also gave a Kb (Oryctolagus cuniculus) of 100 nM.
